{"source": "ChEMBL document CHEMBL4043182", "about": "“On the synthesis of quinone-based BODIPY hybrids: New insights on antitumor activity and mechanism of action in cancer cells” (Bioorg Med Chem Lett, 2017)", "key": {"PC-3 [1]": {"tested_on": "PC-3", "assay": "Induction of oxidative stress in human PC3 cells assessed as total GSSG levels at 5 uM treated 24 hrs post NAC addition measured after 24 hrs by spectrophotometric analysis (reference value: 1.11 +/- 0.12 microg/mg)", "format": "functional", "how_it_was_run": "(§1)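 Cells were pretreated 24 h with 5 mM NAC, then exposed 24 h to test compound at 5 µM. Controls received 0.1% DMSO. Extracts were prepared by sonication and HClO4 precipitation, then neutralized with KOH. Total glutathione was read by DTNB/glutathione reductase/NADPH rate at 412 nm. GSSG was measured after 4-vinylpyridine (0.1%, 1 h, RT) and GSH derived by difference. Values are normalized to protein, triplicates, three independent runs.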"}, "MDA-MB-435": {"tested_on": "MDA-MB-435", "assay": "Antiproliferative activity against human MDA-MB-435 cells after 72 hrs by MTT assay", "format": "functional, cell-based", "settings": "MDA-MB-435, 72 h", "how_it_was_run": "(§2)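 MTT reduction: cancer lines plated at 0.7×10^5 to 0.3×10^6 cells/well, V79 and L929 fibroblasts at 0.5×10^5 cells/well. Compounds in DMSO (0.1%) were given for 24 h at 0.04–40.92 µM or 72 h at 0.04–8.19 µM. Fresh medium with 0.5 mg/mL MTT was added for 3 h, then formazan was dissolved in DMSO and read at 595 nm as % of control. IC50 came from nonlinear regression with 95% CI. Doxorubicin (0.001–1.06 µM) was the positive control. Triplicate, ≥3 repeats.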"}, "SW-620": {"tested_on": "SW-620", "assay": "Antiproliferative activity against human SW620 cells after 72 hrs by MTT assay", "format": "functional, cell-based", "settings": "SW-620, 72 h", "how_it_was_run": "as §2"}, "[2]": {"assay": "Selectivity index, ratio of IC50 for mouse L929 cells to IC50 for human PC3 cells", "format": "functional", "how_it_was_run": "(§3)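 Selectivity index is the ratio of the IC50 in a non-cancer murine line (V79 or L929) to the IC50 in the cancer line. […] MTT was 0.5 mg/mL for 3 h, formazan dissolved in DMSO and read at 595 nm as % of control. IC50s were derived by nonlinear regression; triplicate, at least three repeats.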"}, "[3]": {"assay": "Selectivity index, ratio of IC50 for mouse L929 cells to IC50 for human SF295 cells", "format": "functional", "how_it_was_run": "as §3"}, "[4]": {"assay": "Selective index, ratio of IC50 for mouse L929 cells to IC50 for human SW620 cells", "how_it_was_run": "as §3"}, "[5]": {"assay": "Selective index, ratio of IC50 for mouse L929 cells to IC50 for human HCT116 cells", "how_it_was_run": "as §3"}, "[6]": {"assay": "Selective index, ratio of IC50 for chinese hamster V79 cells to IC50 for human HCT116 cells", "how_it_was_run": "as §3"}, "PC-3 [7]": {"tested_on": "PC-3", "assay": "Induction of lipid peroxidation in human PC3 cells assessed as increase in MDA levels at 2.5 to 10 uM treated 24 hrs post NAC addition measured after 24 hrs by TBARS assay", "format": "functional, cell-based", "how_it_was_run": "(§4)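 TBARS: cells were exposed 24 h, with or without 24 h prior 5 mM NAC, and lysed in Tris-HCl. Lysate was heated with TCA/0.25 M HCl and 6.7 mg/mL TBA for 15 min at 100 °C, centrifuged, and read at 532 nm. Hydrolyzed tetramethoxypropane served as standard, with values normalized to protein. H2O2 (10 µM) was the positive control. Three independent experiments in triplicate; ANOVA/Tukey.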"}, "SF-295 [8]": {"tested_on": "SF-295", "assay": "Induction of lipid peroxidation in human SF295 cells assessed as increase in MDA levels at 2.5 to 10 uM treated 24 hrs post NAC addition measured after 24 hrs by TBARS assay", "format": "functional, cell-based", "how_it_was_run": "as §4"}, "PC-3 [9]": {"tested_on": "PC-3", "assay": "Induction of oxidative stress in human PC3 cells assessed as total GSH levels at 5 uM after 24 hrs by spectrophotometric analysis (reference value: 3.04 +/- 0.51 microg/mg)", "format": "functional"}, "SF-295 [10]": {"tested_on": "SF-295", "assay": "Induction of oxidative stress in human SF295 cells assessed as total intracellular thiol levels at 5 uM treated 24 hrs post NAC addition measured after 24 hrs by spectrophotometric analysis (reference value: 4.51 +/- 0.83 microg/mg)", "format": "functional", "how_it_was_run": "as §1"}, "SF-295 [11]": {"tested_on": "SF-295", "assay": "Induction of oxidative stress in human SF295 cells assessed as total GSH levels at 5 uM after 24 hrs by spectrophotometric analysis (reference value: 3.16 +/- 0.21 microg/mg)", "format": "functional"}, "SF-295 [12]": {"tested_on": "SF-295", "assay": "Induction of oxidative stress in human SF295 cells assessed as total GSSG levels at 5 uM treated 24 hrs post NAC addition measured after 24 hrs by spectrophotometric analysis (reference value: 1.31 +/- 0.55 microg/mg)", "format": "functional", "how_it_was_run": "as §1"}, "SF-295 [13]": {"tested_on": "SF-295", "assay": "Induction of oxidative stress in human SF295 cells assessed as GSH to GSSG ratio at 5 uM treated 24 hrs post NAC addition measured after 24 hrs by spectrophotometric analysis (reference value: 2.34 +/- 0.56 microg/mg)", "format": "functional", "how_it_was_run": "as §1"}, "HCT-116 [14]": {"tested_on": "HCT-116", "assay": "Induction of oxidative stress in human HCT116 cells assessed as GSH to GSSG ratio at 5 uM after 24 hrs by spectrophotometric analysis (reference value: 3.09 +/- 0.33 microg/mg)", "format": "functional"}, "L929 [15]": {"tested_on": "L929", "assay": "Induction of oxidative stress in mouse L929 cells assessed as total GSH levels at 5 uM treated 24 hrs post NAC addition measured after 24 hrs by spectrophotometric analysis (reference value: 3.76 +/- 0.51 microg/mg)", "format": "cell-based", "settings": "l929, 24 h"}, "L929 [16]": {"tested_on": "L929", "assay": "Induction of oxidative stress in mouse L929 cells assessed as GSH to GSSG ratio at 5 uM treated 24 hrs post NAC addition measured after 24 hrs by spectrophotometric analysis (reference value: 3.55 +/- 0.51 microg/mg)", "format": "cell-based", "settings": "l929, 24 h", "how_it_was_run": "as §1"}, "HCT-116 [17]": {"tested_on": "HCT-116", "assay": "Cytotoxicity against human HCT116 cells after 24 hrs in presence of GSH-OEt by MTT assay", "format": "functional, cell-based", "settings": "HCT-116, 24 h", "how_it_was_run": "(§5)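 24 h MTT exposure (0.04–40.92 µM in 0.1% DMSO), with or without co-treatment with GSH ethyl ester (15 mM) to gauge the ROS contribution. MTT was 0.5 mg/mL for 3 h, with formazan dissolved in DMSO and absorbance at 595 nm expressed as % of control. Triplicate, repeated at least three times.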"}, "PC-3 [18]": {"tested_on": "PC-3", "assay": "Cytotoxicity against human PC3 cells after 24 hrs in absence of GSH-OEt by MTT assay", "format": "functional, cell-based", "settings": "PC-3, 24 h", "how_it_was_run": "as §5"}, "L929 [19]": {"tested_on": "L929", "assay": "Cytotoxicity against mouse L929 cells after 24 hrs in absence of GSH-OEt by MTT assay", "format": "cell-based", "settings": "L929, 24 h", "how_it_was_run": "as §5"}, "PC-3 [20]": {"tested_on": "PC-3", "assay": "Geno-toxicity in human PC3 cells assessed as induction of DNA damage at 2.5 to 10 uM after 24 hrs in absence of NAC by alkaline comet assay", "format": "functional, cell-based", "how_it_was_run": "(§6)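 Alkaline comet assay after 24 h at 2.5, 5 and 10 µM, with or without 24 h pretreatment with 5 mM NAC. Cells were trypsinized and embedded in 0.75% low-melting agarose, then lysed at pH 10, 4 °C, ≥1 h. DNA was unwound 20 min at pH >13 and electrophoresed 20 min at 25 V, 300 mA (0.86 V/cm), then stained with ethidium bromide. 100 cells (2 slides) were scored in classes 0–4 for a damage index. Mean ± SEM, three independent experiments in triplicate.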"}, "PC-3 [21]": {"tested_on": "PC-3", "assay": "Geno-toxicity in human PC3 cells assessed as induction of DNA damage at 2.5 to 10 uM treated 24 hrs post NAC addition measured after 24 hrs by alkaline comet assay", "format": "functional, cell-based", "how_it_was_run": "as §6"}}, "note": "Calls of active or inactive are those of the source. The calls are words filed in the database; no cut-off is given here."}
{"compound": "CC1(C)OC2=C(C(=O)C(=O)c3ccccc32)C1n1cc(CNC2=[N+]3C(=C(c4ccccc4)c4ccc(Cl)n4[B-]3(F)F)C=C2)nn1", "note": "(stereo not drawn)", "values": [{"measurement": "Activity", "setting": "PC-3 [1]", "result": 1.07, "unit": "µg/mg"}, {"measurement": "IC50", "setting": "MDA-MB-435", "result": 0.81, "unit": "µM"}, {"measurement": "IC50", "setting": "SW-620", "result": 0.68, "unit": "µM"}, {"measurement": "Ratio IC50", "setting": "[2]", "result": 2.4}, {"measurement": "Ratio IC50", "setting": "[3]", "result": 3}, {"measurement": "Ratio IC50", "setting": "[4]", "result": 1.4}, {"measurement": "Ratio IC50", "setting": "[5]", "result": 3}, {"measurement": "Ratio IC50", "setting": "[6]", "result": 2}, {"measurement": "Activity", "setting": "PC-3 [7]", "result": "inactive"}, {"measurement": "Activity", "setting": "SF-295 [8]", "result": "inactive"}, {"measurement": "Activity", "setting": "PC-3 [9]", "result": 1.35, "unit": "µg/mg"}, {"measurement": "Activity", "setting": "SF-295 [10]", "result": 4.72, "unit": "µg/mg"}, {"measurement": "Activity", "setting": "SF-295 [11]", "result": 1.31, "unit": "µg/mg"}, {"measurement": "Activity", "setting": "SF-295 [12]", "result": 1.21, "unit": "µg/mg"}, {"measurement": "Activity", "setting": "SF-295 [13]", "result": 2.82, "unit": "µg/mg"}, {"measurement": "Activity", "setting": "HCT-116 [14]", "result": 0.56, "unit": "µg/mg"}, {"measurement": "Activity", "setting": "L929 [15]", "result": 3.89, "unit": "µg/mg"}, {"measurement": "Activity", "setting": "L929 [16]", "result": 3.08, "unit": "µg/mg"}, {"measurement": "IC50", "setting": "HCT-116 [17]", "result": 14.2, "unit": "µM"}, {"measurement": "IC50", "setting": "PC-3 [18]", "result": 4.47, "unit": "µM"}, {"measurement": "IC50", "setting": "L929 [19]", "result": 5.91, "unit": "µM"}, {"measurement": "Activity", "setting": "PC-3 [20]", "result": "Active"}, {"measurement": "Activity", "setting": "PC-3 [21]", "result": "Active"}]}
